How the values were obtained:
[1] = substrate: N#CCC(=O)CC(Cc1ccccc1)C(=O)NC(Cc1ccccc1)C(=O)O
[2] = substrate: N#CCC(=O)NC(Cc1ccccc1)C(=O)NC(Cc1ccccc1)C(=O)O; assay: Michaelis-Menten constant determined for Neutral endopeptidase (NEP)
Summary of the method: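 Recombinant human NEP from CHO cells (>99% pure), 0.5 μM in 50 mM HEPES pH 7.4 with 10% p-dioxane, incubated at 25 °C with inactivator at 0.5–7.5 μM final. Aliquots diluted 1:100 into DAGNPG assay solution (50 mM Tris pH 7.4, 37 °C), fluorescence read at ex 342/em 562 nm. Pseudo-first-order kobs plotted double-reciprocally against inactivator concentration to give kinact and Km.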

[3] = substrate: N#CCC(=O)NC(Cc1ccccc1)C(=O)NC(Cc1ccccc1)C(=O)O; assay: Michaelis-Menten constant determined for Angiotensin I converting enzyme

Row | Protein | Km [1] [mM] | Km [2] [mM] | Km [3] [mM]
1 | Neprilysin (Homo sapiens), P08473 (protein) MGKSESQMDITDINTPKPKKKQRWTPLEISLSVLVLLLTIIAVTMIALYATYDDGICKSSDCIKSAARLIQNMDATTEPCTDFFKYACGGWLKRNVIPETSSRYGNFDILRDELEVVLKDVLQEPKTEDIVAVQKAKALYRSCINESAIDSRGGEPLLKLLPDIYGWPVATENWEQKYGASWTAEKAIAQLNSKYGKKVLINLFVGTDDKNSVNHVIHIDQPRLGLPSRDYYECTGIYKEACTAYVDFMISVARLIRQEERLPIDENQLALEMNKVMELEKEIANATAKPEDRNDPMLLYNKMTLAQIQNNFSLEINGKPFSWLNFTNEIMSTVNISITNEEDVVVYAPEYLTKLKPILTKYSARDLQNLMSWRFIMDLVSSLSRTYKESRNAFRKALYGTTSETATWRRCANYVNGNMENAVGRLYVEAAFAGESKHVVEDLIAQIREVFIQTLDDLTWMDAETKKRAEEKALAIKERIGYPDDIVSNDNKLNNEYLELNYKEDEYFENIIQNLKFSQSKQLKKLREKVDKDEWISGAAVVNAFYSSGRNQIVFPAGILQPPFFSAQQSNSLNYGGIGMVIGHEITHGFDDNGRNFNKDGDLVDWWTQQSASNFKEQSQCMVYQYGNFSWDLAGGQHLNGINTLGENIADNGGLGQAYRAYQNYIKKNGEEKLLPGLDLNHKQLFFLNFAQVWCGTYRPEYAVNSIKTDVHSPGNFRIIGTLQNSAEFSEAFHCRKNSYMNPEKKCRVW | 5.1 | 2.38 | 
2 | Angiotensin-converting enzyme (Rattus norvegicus), P47820 (protein) MGAASGQRGRWPLSPPLLMLSLLLLLLLPPSPAPALDPGLQPGNFSADEAGAQLFADSYNSSAEVVMFQSTAASWAHDTNITEENARLQEEAALINQEFAEVWGKKAKELYESIWQNFTDQKLRRIIGSVQTLGPANLPLTQRLQYNSLLSNMSRIYSTGKVCFPNKTATCWSLDPELTNILASSRNYAKVLFAWEGWHDAVGIPLRPLYQDFTALSNEAYRQDGFSDTGAYWRSWYESPSFEESLEHLYHQVEPLYLNLHAFVRRALHRRYGDKYINLRGPIPAHLLGDMWAQSWENIYDMVVPFPDKPNLDVTSTMVQKGWNATHMFRVAEEFFTSLGLSPMPPEFWAESMLEKPADGREVVCHASAWDFYNRKDFRIKQCTRVTMDQLSTVHHEMGHVQYYLQYKDLHVSLRRGANPGFHEAIGDVLALSVSTPAHLHKIGLLDRVANDIESDINYLLKMALEKIAFLPFGYLVDQWRWGVFSGRTPPSRYNYDWWYLRTKYQGICPPVARNETHFDAGAKFHIPSVTPYIRYFVSFVLQFQFHQALCKEAGHQGPLHQCDIYQSTKAGAKLQQVLQAGCSRPWQEVLKDLVGSDALDASALMEYFQPVSQWLQEQNQRNGEVLGWPEYQWRPPLPDNYPEGIDLETDEAKANRFVEEYDRTAKVLWNEYAEANWHYNTNITIEGSKILLQKNKEVSNHTLKYGTWAKTFDVSNFQNSTIKRIIKKVQNVDRAVLPPNELEEYNQILLDMETTYSVANVCYTNGTCLSLEPDLTNIMATSRKYEELLWVWKSWRDKVGRAILPFFPKYVDFSNKIAKLNGYSDAGDSWRSSYESDDLEQDLEKLYQELQPLYLNLHAYVRRSLHRHYGSEYINLDGPIPAHLLGNMWAQTWSNIYDLVAPFPSAPSIDATEAMIKQGWTPRRIFKEADNFFTSLGLLPVPPEFWNKSMLEKPTDGREVVCHASAWDFYNGKDFRIKQCTSVNMEELVIAHHEMGHIQYFMQYKDLPVTFREGANPGFHEAIGDVLALSVSTPKHLHSLNLLSSEGSGYEHDINFLMKMALDKIAFIPFSYLIDQWRWRVFDGSITKENYNQEWWSLRLKYQGLCPPVPRSQGDFDPGSKFHVPANVPYIRYFISFIIQFQFHEALCRAAGHTGPLYKCDIYQSKEAGKLLADAMKLGYSKQWPEAMKIITGQPNMSASAIMNYFKPLTEWLVTENRRHGETLGWPEYTWTPNTARAEGSLPESSRVNFLGMYLEPQQARVGQWVLLFLGVALLVATVGLAHRLYNIHNHHSLRRPHRGPQFGSEVELRHS |  |  | 10.5

Source: ChEMBL document CHEMBL1126768, “A mechanism-based inactivation study of neutral endopeptidase 24.11” (J Med Chem, 1993)
